Values after ≈ are worked out from the molar mass of the structure shown.
Key:
[1] = test system: Plasmodium falciparum; experiment: In vitro antimalarial activity against Plasmodium falciparum D6; format: functional, organism-based
[2] = test system: Plasmodium falciparum; experiment: In vitro antimalarial activity against Plasmodium falciparum W-2; format: functional, organism-based
[3] = test system: Mus musculus; experiment: In vivo antimalarial activity against Plasmodium berghei. Activity expressed as ED90.; format: functional
Summary of the method: (§1)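 Mice infected with drug-sensitive N strain of P. berghei; compound given subcutaneously as a single daily dose for 4 days. ED50 and ED90 reported in mg/kg.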

[4] = test system: Mus musculus; experiment: In vivo antimalarial activity against Plasmodium berghei. Activity expressed as ED50.; format: functional; summary of the method: as §1

| Structure (SMILES) | IC50 [1] [ng/mL] | IC50 [2] [ng/mL] | ED90 [3] [mg/kg] | ED50 [4] [mg/kg] |
| --- | --- | --- | --- | --- |
| CO[C@H]1O[C@@]2(C)CC[C@H]3CCC[C@@H](CCOCc4ccc(-c5ccccc5)cc4)[C@]31OO2 | 6 (≈ 0.0137 µM) | 6 (≈ 0.0137 µM) | – | – |
| CO[C@H]1O[C@@]2(C)CC[C@H]3CCC[C@@H](CCOCc4cc[n+](C)cc4)[C@]31OO2.[I-] | – | 85 | – | – |
| C[C@H]1[C@H](OC(=O)CCC(=O)[O-])O[C@@H]2O[C@@]3(C)CC[C@H]4[C@H](C)CC[C@@H]1[C@@]24OO3.[Na+] [SODIUM ARESUNATE] | – | – | 4.9 | 1.5 |
| CO[C@H]1O[C@@]2(C)CC[C@H]3CCC[C@@H](CCOCc4ccccc4)[C@]31OO2 | 8 (≈ 0.0221 µM) | 3 (≈ 0.00828 µM) | – | – |
| CO[C@H]1O[C@@]2(C)CC[C@H]3CCC[C@@H](CCOCc4ccc(F)cc4)[C@]31OO2 | 3 (≈ 0.00789 µM) | 4.5 (≈ 0.0118 µM) | 13.5 | 7.6 |
| CO[C@H]1O[C@@]2(C)CC[C@H]3CCC[C@@H](CCOCc4ccccn4)[C@]31OO2 | 18 (≈ 0.0495 µM) | 7 (≈ 0.0193 µM) | – | – |
| CO[C@H]1O[C@@]2(C)CC[C@H]3CCC[C@@H](CCOCc4ccncc4)[C@]31OO2 | 10 (≈ 0.0275 µM) | 7.5 (≈ 0.0206 µM) | – | – |

— ChEMBL document CHEMBL1128239, “Structure-activity relationships of lactone ring-opened analogs of the antimalarial 1,2,4-trioxane artemisinin” (J Med Chem, 1995)
